Among the data in ChEMBL document CHEMBL2074148, “Interaction of human and rat organic anion transporter 2 with various cephalosporin antibiotics” (Eur J Pharmacol, 2003) are IC50, Activity and Km values, retold here.

Some results are limits rather than exact numbers.

What all share (type): functional, cell-based
The target in series [1] is T1, Solute carrier family 22 member 7 (Rattus norvegicus, UniProt Q5RLM2).
T1 sequence (Q5RLM2 whole entry): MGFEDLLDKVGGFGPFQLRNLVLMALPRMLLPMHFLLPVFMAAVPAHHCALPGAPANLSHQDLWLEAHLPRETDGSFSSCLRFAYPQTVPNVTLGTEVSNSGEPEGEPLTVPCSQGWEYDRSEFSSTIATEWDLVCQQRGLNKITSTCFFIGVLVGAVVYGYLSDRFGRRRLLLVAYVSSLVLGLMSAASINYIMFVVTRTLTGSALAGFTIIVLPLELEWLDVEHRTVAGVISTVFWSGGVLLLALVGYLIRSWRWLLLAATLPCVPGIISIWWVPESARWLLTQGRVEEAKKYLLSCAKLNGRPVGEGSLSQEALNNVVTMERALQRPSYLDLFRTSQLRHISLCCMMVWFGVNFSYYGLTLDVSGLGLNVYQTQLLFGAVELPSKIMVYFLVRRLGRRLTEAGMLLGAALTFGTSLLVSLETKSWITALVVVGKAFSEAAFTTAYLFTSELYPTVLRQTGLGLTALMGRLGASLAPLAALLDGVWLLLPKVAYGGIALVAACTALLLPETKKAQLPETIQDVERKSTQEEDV
Kind of series: (§1) TP_TRANSPORTER: inhibition of PGF2alpha in OAT2-S2 cells. A digest of the protocol: (§2)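 S2 cells stably expressing human or rat OAT2, seeded at 1 × 10^5 cells/well and grown for 2 days. Washed, then preincubated 10 min at 37 °C in D-PBS (pH 7.4). Uptake of 50 nM [3H]prostaglandin F2α measured at 37 °C with or without various concentrations of cephalosporin: 20 s for human OAT2, 2 min for rat OAT2. Stopped with ice-cold D-PBS; cells lysed in 0.1 N NaOH; scintillation counting.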

In series [2] the target is T2, Solute carrier family 22 member 7 (Homo sapiens, UniProt Q9Y694).
T2 sequence (Q9Y694 whole entry): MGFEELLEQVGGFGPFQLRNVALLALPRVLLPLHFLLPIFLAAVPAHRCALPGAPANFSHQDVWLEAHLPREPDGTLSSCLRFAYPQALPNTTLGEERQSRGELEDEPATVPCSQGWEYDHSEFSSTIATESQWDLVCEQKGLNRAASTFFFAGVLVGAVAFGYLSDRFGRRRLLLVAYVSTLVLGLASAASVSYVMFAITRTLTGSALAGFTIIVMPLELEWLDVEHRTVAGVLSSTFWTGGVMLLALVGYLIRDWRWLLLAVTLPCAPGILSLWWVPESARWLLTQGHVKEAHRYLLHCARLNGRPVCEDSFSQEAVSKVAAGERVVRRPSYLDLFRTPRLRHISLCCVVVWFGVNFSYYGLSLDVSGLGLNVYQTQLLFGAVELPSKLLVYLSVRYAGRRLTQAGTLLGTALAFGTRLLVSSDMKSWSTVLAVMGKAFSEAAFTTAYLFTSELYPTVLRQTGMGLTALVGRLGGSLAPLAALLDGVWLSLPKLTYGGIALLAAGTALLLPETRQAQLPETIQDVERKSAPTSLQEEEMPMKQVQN
Described as §1. A digest of the protocol: as §2

In series [3] the target is T3, Organic anion transporter 3 (Homo sapiens, UniProt Q8TCC7).
T3 sequence (Q8TCC7 whole entry): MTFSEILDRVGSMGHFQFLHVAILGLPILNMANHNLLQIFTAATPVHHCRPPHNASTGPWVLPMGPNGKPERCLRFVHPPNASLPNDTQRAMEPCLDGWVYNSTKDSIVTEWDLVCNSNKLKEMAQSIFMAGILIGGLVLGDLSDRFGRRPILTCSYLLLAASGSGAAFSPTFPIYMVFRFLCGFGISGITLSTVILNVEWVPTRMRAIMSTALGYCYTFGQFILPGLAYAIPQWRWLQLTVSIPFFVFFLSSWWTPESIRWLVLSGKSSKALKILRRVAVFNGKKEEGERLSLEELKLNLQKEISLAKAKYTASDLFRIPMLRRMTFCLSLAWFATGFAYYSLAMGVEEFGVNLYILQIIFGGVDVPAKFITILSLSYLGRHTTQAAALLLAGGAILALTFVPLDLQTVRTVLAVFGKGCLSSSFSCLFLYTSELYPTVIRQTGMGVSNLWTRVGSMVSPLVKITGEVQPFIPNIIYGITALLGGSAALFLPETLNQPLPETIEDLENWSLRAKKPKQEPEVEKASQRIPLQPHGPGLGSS
In words: TP_TRANSPORTER: cell viability in OAT3-S2 cells. Summed up: (§3)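 S2 cells stably transfected with the human OAT (pcDNA3.1), alongside mock-transfected controls, were seeded at 1 × 10^5 cells/well and cultured for 2 days. Cells were then exposed to 5 mM cephalosporin, with or without 1 mM probenecid, at 33 °C for 24 h. MTT was added for a further 4 h at 33 °C. Cells were solubilized in isopropanol/HCl and OD read at 570 nm (630 nm reference). Four determinations; mean ± S.E.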

Series [4] concerns the target T4, Solute carrier family 22 member 11 (Homo sapiens, UniProt Q9NSA0).
T4 sequence (Q9NSA0 whole entry): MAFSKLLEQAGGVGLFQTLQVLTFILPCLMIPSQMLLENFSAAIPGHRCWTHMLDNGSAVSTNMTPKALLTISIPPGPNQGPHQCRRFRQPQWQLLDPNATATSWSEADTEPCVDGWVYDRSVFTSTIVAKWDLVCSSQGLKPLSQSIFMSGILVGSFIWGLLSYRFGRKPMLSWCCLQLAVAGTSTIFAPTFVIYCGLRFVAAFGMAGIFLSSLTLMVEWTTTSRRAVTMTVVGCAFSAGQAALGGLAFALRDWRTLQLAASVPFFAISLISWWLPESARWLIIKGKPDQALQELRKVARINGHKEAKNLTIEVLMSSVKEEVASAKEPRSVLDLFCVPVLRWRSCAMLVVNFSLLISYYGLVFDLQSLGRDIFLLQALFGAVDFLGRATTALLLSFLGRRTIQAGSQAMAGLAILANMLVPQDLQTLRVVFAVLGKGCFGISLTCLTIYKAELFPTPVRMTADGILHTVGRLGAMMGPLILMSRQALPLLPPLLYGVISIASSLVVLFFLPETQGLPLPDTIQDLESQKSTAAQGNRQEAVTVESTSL
In words: TP_TRANSPORTER: cell viability in OAT4-S2 cells. Summed up: as §3

Substrate in series [5]: CCCCC[C@H](O)/C=C/[C@@H]1[C@@H](C/C=C\CCCC(=O)O)[C@@H](O)C[C@H]1O
In words: TP_TRANSPORTER: uptake in OAT2-S2 cells.

Regarding `O=C(Cc1cccs1)N[C@@H]1C(=O)N2C(C(=O)[O-])=C(C[n+]3ccccc3)CS[C@H]12` [CEPHALORIDINE], the IC50 (in general, the point on the concentration scale where inhibition reaches its midpoint) is over 5 mM in series [1] and 4.48 mM in series [2]. The Activity result in series [3] and in series [4] was “substrate []” throughout.
For the molecule `CCN1CCN(C(=O)N[C@@H](C(=O)N[C@@H]2C(=O)N3C(C(=O)O)=C(CSc4nnnn4C)CS[C@H]23)c2ccc(O)cc2)C(=O)C1=O` [CEFOPERAZONE], the figures for the 50% inhibitory concentration (IC50) in series [1] and in series [2] were 1.62 mM and 1.33 mM, respectively.
The matching figures for `CC(=O)OCC1=C(C(=O)O)N2C(=O)[C@@H](NC(=O)Cc3cccs3)[C@H]2SC1` [CEPHALOTHIN]: 1.5 mM and 1.41 mM.
For `Cn1nnnc1SCC1=C(C(=O)O)N2C(=O)[C@@H](NC(=O)[C@H](O)c3ccccc3)[C@H]2SC1` [CEFAMANDOLE], in that order: 3.18 mM and 1.57 mM.
For the molecule `CO/N=C(\C(=O)N[C@@H]1C(=O)N2C(C(=O)O)=C(COC(C)=O)CS[C@H]12)c1csc(N)n1` [CEFOTAXIME], the IC50 in series [1] is over 5 mM; in series [2], 4.68 mM.

B1: Solute carrier family 22 member 7 (Rattus norvegicus) (protein)
chain: MGFEDLLDKVGGFGPFQLRNLVLMALPRMLLPMHFLLPVFMAAVPAHHCALPGAPANLSHQDLWLEAHLPRETDGSFSSCLRFAYPQTVPNVTLGTEVSNSGEPEGEPLTVPCSQGWEYDRSEFSSTIATEWDLVCQQRGLNKITSTCFFIGVLVGAVVYGYLSDRFGRRRLLLVAYVSSLVLGLMSAASINYIMFVVTRTLTGSALAGFTIIVLPLELEWLDVEHRTVAGVISTVFWSGGVLLLALVGYLIRSWRWLLLAATLPCVPGIISIWWVPESARWLLTQGRVEEAKKYLLSCAKLNGRPVGEGSLSQEALNNVVTMERALQRPSYLDLFRTSQLRHISLCCMMVWFGVNFSYYGLTLDVSGLGLNVYQTQLLFGAVELPSKIMVYFLVRRLGRRLTEAGMLLGAALTFGTSLLVSLETKSWITALVVVGKAFSEAAFTTAYLFTSELYPTVLRQTGLGLTALMGRLGASLAPLAALLDGVWLLLPKVAYGGIALVAACTALLLPETKKAQLPETIQDVERKSTQEEDV
As for B1, the Michaelis constant (Km) (commonly the concentration of substrate that gives half-maximal velocity) in series [5] was found to be 0.414 µM.
